The values that follow come from ChEMBL document CHEMBL1133019, “Synthesis, spectroscopy, and cytotoxicity of glycosylated acetogenin derivatives as promising molecules for cancer therapy” (J Med Chem, 2000).

Assay [1] is described as follows: Cytotoxic activity against human epidermoid carcinoma cells (KB). In kind it is functional. A digest of the protocol: (§1)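 Adherent monolayers seeded 24 h before treatment; 3-fold serial dilutions added; 72 h at 37 °C, humidified 5% CO2. Cells formol-fixed, methylene blue stained, washed, dye released with 0.1 M HCl, absorbance at 620 nm. Proliferation as % of acetogenin-free control; EC50 (50% growth inhibition) read from dose-response curves.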

The subject of assay [2] is L1210. The experiment in a line: Cell Cycle inhibition against mouse lymphocytic leukemia cells (L1210) at 10 uM. In kind it is functional. A digest of the protocol:
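L1210 cells cultured 24 h with compound, alongside a compound-free control flask; BrdU added after 15 min. Cells ethanol-permeabilized, stained with rat anti-BrdU then FITC goat secondary, counterstained with propidium iodide, analysed by flow cytometry. Percentage of cells in each cell-cycle phase calculated from histograms.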

For assay [3], the system named is L1210. The experiment in a line: Cytotoxic activity against mouse lymphocytic leukemia cells (L1210). In kind it is functional, cell-based. The gist of the method: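 L1210 in RPMI 1640 with 10% FBS, 2 mM L-glutamine, penicillin/streptomycin; doubling time about 13 h. Exponentially growing cells (1 × 10^4/well) exposed 72 h at 37 °C to drug dilutions prepared from DMSO solutions in medium. Coulter counter cell counts, triplicates, as % of triplicate controls; IC50 from residual cells vs concentration on semilog scale.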

A further assay has as its system Vero. The experiment in a line: Cytotoxic activity against african green monkey (Cercopithecus aethiops) kidney epithelial cells (VERO). In kind it is functional, cell-based. Particulars: Chlorocebus sabaeus. A digest of the protocol:
as §1

Values joined by “and” are separate entries in the source; they are usually repeats but may differ in a detail not shown here. Equal entries are not always repeated.

`CCCCCC[C@H](O)CCC[C@H](OC[C@H]1O[C@@H](O)[C@H](O)[C@@H](O)[C@@H]1O)[C@H]1CC[C@H]([C@H]2CC[C@H]([C@H](O)CCCCCCCCCCCCC3C[C@H](C)OC3=O)O2)O1` (some centres not stated): the EC50 – broadly, the concentration needed to bring the measured effect to its halfway point – in assay [1] was 9 nM; in the assay on L1210 [3] (l1210), 10 nM and 80 nM. Moreover, in the assay with L1210 [2], at 10 µM the inhibition was 54%.
In the case of `CCCCCC[C@@H](CCC[C@H](OC(C)=O)[C@H]1CC[C@H]([C@H]2CC[C@H]([C@@H](CCCCCCCCCCCCC3=C[C@H](C)OC3=O)OC(C)=O)O2)O1)OC[C@H]1O[C@@H](OC(C)=O)[C@H](OC(C)=O)[C@@H](OC(C)=O)[C@@H]1OC(C)=O`, the EC50 came to 0.96 nM in assay [1]; 300 nM with L1210 [3] (Mus musculus, L1210); 20 nM with Vero.
For `CCCCCC[C@H](O)CCC[C@H](OC[C@H]1O[C@@H](O)[C@H](O)[C@@H](O)[C@@H]1O)[C@H]1CC[C@H]([C@H]2CC[C@H]([C@@H](CCCCCCCCCCCCC3=C[C@H](C)OC3=O)OC[C@H]3O[C@@H](O)[C@H](O)[C@@H](O)[C@@H]3O)O2)O1`, the EC50 was found to be 1050 nM in assay [1]; 10000 nM with L1210 [3] (Mus musculus, L1210); 1050 nM in the assay on Vero.
For the compound `CCCCCC[C@H](O)CCC[C@H](OC[C@H]1O[C@@H](OCc2ccccc2)[C@H](OCc2ccccc2)[C@@H](OCc2ccccc2)[C@@H]1OCc1ccccc1)[C@H]1CC[C@H]([C@H]2CC[C@H]([C@H](O)CCCCCCCCCCCCC3=C[C@H](C)OC3=O)O2)O1`, the midpoint of the response in the assay with L1210 [3] (Mus musculus, L1210), the EC50, lay at 50 nM.
On to `CCCCCC[C@@H](CCC[C@H](OC(C)=O)[C@H]1CC[C@H]([C@H]2CC[C@H]([C@@H](CCCCCCCCCCCCC3=C[C@H](C)OC3=O)OC(C)=O)O2)O1)OC[C@H]1O[C@@H](O)[C@H](O)[C@@H](O)[C@@H]1O`, for which the EC50 in assay [1] was 11 nM; in the assay on L1210 [3] (Mus musculus, L1210) it was 17 nM; with Vero it was 340 nM.
For `CCCCCC[C@H](O)CCC[C@H](O)[C@H]1CC[C@H]([C@H]2CC[C@H]([C@@H](CCCCCCCCCCCCC3=C[C@H](C)OC3=O)OC[C@H]3O[C@H](OCc4ccccc4)[C@H](OCc4ccccc4)[C@@H](OCc4ccccc4)[C@@H]3OCc3ccccc3)O2)O1`, in the assay on L1210 [2], testing at 10 µM gave an inhibition of 65%.
On to `CCCCCC[C@H](O)CCC[C@H](O)[C@H]1CC[C@H]([C@H]2CC[C@H]([C@H](O)CCCCCCCCCCCCC3C[C@H](C)OC3=O)O2)O1` (some centres not stated), for which the concentration giving a half-maximal response (EC50) in assay [1] was 0.24 nM; in the assay with L1210 [3] (Mus musculus, L1210), under 0.25 nM; with Vero, 16 nM.
Turning to `CCCCCC[C@H](O)CCC[C@H](O)[C@H]1CC[C@H]([C@H]2CC[C@H]([C@H](O)CCCCCCCCCCCCC3=C[C@H](C)OC3=O)O2)O1` [SQUAMOCIN], the EC50 was 0.24 nM in assay [1]; under 0.25 nM in the assay on L1210 [3] (Mus musculus, L1210); 16 nM in the assay on Vero.
`CC[C@]1(O)C[C@@H]2CN(CCc3c([nH]c4ccccc34)[C@@](C(=O)OC)(c3cc4c(cc3OC)N(C)[C@H]3[C@@](O)(C(=O)OC)[C@H](OC(C)=O)[C@]5(CC)C=CCN6CC[C@]43[C@@H]65)C2)C1` [VINBLASTINE]: the EC50 in assay [1] was 1.2 nM; in the assay with Vero it was under 3700 nM.
